# Measurements as given in ChEMBL document CHEMBL2390882, “Synthesis and biological evaluation of novel thiazolidinone derivatives as potential anti-inflammatory agents” (Eur J Med Chem, 2013).
# “And” between values parts separate entries of the source, which are not always exact repeats. Equal entries are not always repeated. The source made the active and inactive calls. No cut-off for these calls is given here.
# What was measured:
# RAW264.7 [1] = assay: Antiinflammatory activity in mouse RAW264.7 cells assessed as inhibition of LPS-induced TNFalpha release at 10 uM incubated for 2 hrs prior to LPS challenge measured after 22 hrs by ELISA relative to LPS-treated control; type: functional
# How it was run: (§1)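 RAW 264.7 macrophages in DMEM with 10% heat-inactivated FBS, plated at 4.0×10⁵/plate overnight. Pretreated 2 h with compound at 10 µM (curcumin 10 µM as reference), then LPS 0.5 µg/ml for 22 h. Medium cytokine measured by mouse ELISA kit and normalized to cell-lysate total protein. Expressed as % of LPS control, mean ±SEM of 4 independent experiments.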
# RAW264.7 [2] = assay: Antiinflammatory activity in mouse RAW264.7 cells assessed as inhibition of LPS-induced IL6 release at 10 uM incubated for 2 hrs prior to LPS challenge measured after 22 hrs by ELISA relative to LPS-treated control; type: functional; conditions: for inhibition at 10 µM: Mus musculus, RAW264.7; how it was run: as §1
# RAW264.7 [3] = assay: Cytotoxicity against mouse RAW264.7 cells assessed as cell viability at 20 uM after 48 hrs by MTT assay; type: cell-based; conditions: raw264.7, 48 h
# How it was run: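 RAW264.7 cells seeded at 5000/well in 1640 medium with 5% heat-inactivated serum and grown 24 h before treatment. Compounds (DMSO stock) tested at 20 µM final for 48 h. MTT (5 mg/ml in 0.9% NaCl) added for 3 h, formazan dissolved in DMSO, absorbance read at 570 nm.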
# RAW264.7 [4] = assay: Antiinflammatory activity in mouse RAW264.7 cells assessed as inhibition of LPS-induced TNFalpha release incubated for 2 hrs prior to LPS challenge measured after 22 hrs by ELISA; type: functional, cell-based
# How it was run: (§2)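 RAW 264.7 cells plated at 1.2×10⁶/plate overnight, pretreated 2 h at 0.3, 1.1, 3.3 and 10 µM, then stimulated with LPS 0.5 µg/ml for 22 h. Secreted cytokine quantified by ELISA and normalized to total cell protein, given as % of LPS control. IC50 derived from the concentration-response, 3-5 independent experiments.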
# RAW264.7 [5] = assay: Antiinflammatory activity in mouse RAW264.7 cells assessed as inhibition of LPS-induced IL6 release incubated for 2 hrs prior to LPS challenge measured after 22 hrs by ELISA; type: functional, cell-based; how it was run: as §2
# Mus musculus [6] = assay: Antiinflammatory activity in C57BL/6 mouse assessed as decrease in LPS-induced septic death at 15 mg/kg, ip administered 15 mins prior to LPS challenge measured every 1 day for 7 days relative to LPS-treated control; type: functional, organism-based; parameters: dose 15 mg/kg
# How it was run: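 Male C57BL/6 mice, 18-22 g ([…]), acclimatized at least 7 days. Drug at 2 mg/mL in macrogol 15 hydroxystearate (5-10%) with or without MCT (0.5-2%), dosed i.p. 15 min before LPS (20 mg/kg i.v.). Vehicle controls received 10% solubilizer with 2% MCT. Survival recorded daily for 7 days, n=12 per group.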
# Mus musculus [7] = assay: Antiinflammatory activity in LPS-treated C57BL/6 mouse assessed as survival rate at 15 mg/kg, ip administered 15 mins measured every 1 day for 7 days relative to LPS-treated control; type: functional; conditions: C57BL/6, ip, route intraperitoneal
# How it was run: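 Male C57BL/6 mice (18-22 g, acclimatized ≥7 days) got LPS 20 mg/kg i.v. and drug 15 mg/kg i.p. either 15 min before or 15 min after. The drug was given at 2 mg/mL in macrogol 15 hydroxystearate (5-10% final), with or without MCT (0.5-2%), dissolved at 37 °C. Controls received vehicle. Survival was recorded daily for 7 days, with 12 mice per group.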
Compound,inhibition (RAW264.7 [1]),inhibition (RAW264.7 [2]),Activity (RAW264.7 [3]),other results
COc1cccc(/C=c2\sc3ncnn3c2=O)c1OC,Active,Active,Non-toxic,
Cc1ccc(/C=c2\sc3nc4ccccc4n3c2=O)s1,Active,Active,Non-toxic,
CCOC(=O)C1=C(C)N=c2s/c(=C\c3cccn3C)c(=O)n2C1c1ccccc1 (centres undefined),,,Non-toxic,inhibition at 10 µM (RAW264.7 [1]): 60%; inhibition (INH) (RAW264.7 [2]): 50% and 87%; IC50 (RAW264.7 [4]): > 10 µM; IC50 (RAW264.7 [5]): 6.39 µM
CCOC(=O)C1=C(C)N=c2s/c(=C\c3ccc(C)s3)c(=O)n2C1c1ccccc1 (centres undefined),Active,,Non-toxic,inhibition at 10 µM (RAW264.7 [2]): > 50%
O=c1/c(=C/c2cccs2)sc2nc3ccccc3n12,Active,Active,Non-toxic,
CCOC(=O)C1=C(C)N=c2s/c(=C\c3ccccc3Br)c(=O)n2C1c1ccccc1 (centres undefined),Active,Active,Non-toxic,
Cn1cccc1/C=c1\sc2n(c1=O)CCN=2,,,Non-toxic,inhibition at 10 µM (RAW264.7 [1]): > 50%; inhibition at 10 µM (RAW264.7 [2]): > 50%
O=c1/c(=C/c2ccc(N3CCOCC3)cc2)sc2ncnn12,,,Non-toxic,inhibition at 10 µM (RAW264.7 [1]): > 50%; inhibition at 10 µM (RAW264.7 [2]): > 50%
COc1ccc(/C=c2\sc3nc4ccccc4n3c2=O)cc1O,Active,Active,Non-toxic,
Cc1ccc(/C=c2\sc3n(c2=O)CCN=3)s1,,Active,Non-toxic,inhibition at 10 µM (RAW264.7 [1]): > 50%
Cc1ccc(/C=c2\sc3nc4ccccc4n3c2=O)c(C)c1,Active,Active,Non-toxic,
CCOC(=O)C1=C(C)N=c2s/c(=C\c3ccccc3F)c(=O)n2C1c1ccccc1 (centres undefined),Active,Active,Non-toxic,
CCOC(=O)C1=C(C)N=c2s/c(=C\c3ccc(N4CCOCC4)cc3)c(=O)n2C1c1ccccc1 (centres undefined),,,Non-toxic,Activity (Mus musculus [6]): inactive; inhibition at 10 µM (RAW264.7 [1]): 62%; survival at 15 mg/kg (Mus musculus [7]): 70%; inhibition at 10 µM (RAW264.7 [2]): 92%; IC50 (RAW264.7 [4]): 4.17 µM; inhibition (RAW264.7 [4]): Dose-dependent effect; IC50 (RAW264.7 [5]): 0.83 µM; inhibition (RAW264.7 [5]): Dose-dependent effect
O=c1/c(=C/c2ccccc2Cl)sc2nc3ccccc3n12,Active,Active,Non-toxic,
O=c1/c(=C/c2c[nH]c3ccccc23)sc2ncnn12,Active,,Non-toxic,inhibition at 10 µM (RAW264.7 [2]): > 50%
O=c1/c(=C/c2ccc3ccccc3c2)sc2nc3ccccc3n12,Active,Active,Non-toxic,

Compound,inhibition (RAW264.7 [1]),inhibition (RAW264.7 [2]),Activity (RAW264.7 [3]),other results
O=c1/c(=C/c2ccc(N3CCOCC3)cc2)sc2n1CCN=2,Active,,Non-toxic,inhibition at 10 µM (RAW264.7 [2]): > 50%
CCOC(=O)C1=C(C)N=c2s/c(=C\c3ccc(C)cc3C)c(=O)n2C1c1ccccc1 (centres undefined),Active,Active,Non-toxic,
O=c1/c(=C/c2ccc(N3CCOCC3)cc2)sc2nc3ccccc3n12,Active,Active,Non-toxic,
O=c1/c(=C/c2ccccc2F)sc2nc3ccccc3n12,Active,Active,Non-toxic,
O=c1/c(=C/c2c[nH]c3ccccc23)sc2nc3ccccc3n12,Active,,Non-toxic,inhibition at 10 µM (RAW264.7 [2]): > 50%
CCOC(=O)C1=C(C)N=c2s/c(=C\c3cccc(OC)c3O)c(=O)n2C1c1ccccc1 (centres undefined),Active,Active,Non-toxic,
CCOc1ccc(Br)cc1/C=c1\sc2nc3ccccc3n2c1=O,Active,Active,Non-toxic,
O=c1/c(=C/c2cccc(Cl)c2Cl)sc2nc3ccccc3n12,Active,Active,Non-toxic,
CCOC(=O)C1=C(C)N=c2s/c(=C\c3cccc4ccccc34)c(=O)n2C1c1ccccc1 (centres undefined),Active,Active,Non-toxic,
COc1cc(/C=c2\sc3nc4ccccc4n3c2=O)ccc1O,Active,Active,Non-toxic,
O=c1/c(=C/c2ccccc2Cl)sc2n1CCN=2,Active,Active,Non-toxic,
COc1ccccc1/C=c1\sc2nc3ccccc3n2c1=O,Active,Active,Non-toxic,
O=c1/c(=C/c2ccccc2Br)sc2nc3ccccc3n12,Active,Active,Non-toxic,
O=c1/c(=C/c2ccccc2[N+](=O)[O-])sc2nc3ccccc3n12,Active,Active,Non-toxic,
O=c1/c(=C/c2ccccc2Br)sc2ncnn12,,,Non-toxic,inhibition at 10 µM (RAW264.7 [1]): > 50%; inhibition at 10 µM (RAW264.7 [2]): > 50%
Cc1ccc(/C=c2\sc3ncnn3c2=O)s1,Active,Active,Non-toxic,
